Data on eleven compounds can be found in ChEMBL document CHEMBL1156681, “Synthesis, anti-bacterial, anti-asthmatic and anti-diabetic activities of novel N-substituted-2-(4-phenylethynyl-phenyl)-1H-benzimidazoles and N-substituted 2[4-(4,4-dimethyl-thiochroman-6-yl-ethynyl)-phenyl)-1H-benzimidazoles” (2008).

≈ marks a conversion by molar mass, not a printed value. Calls of active or inactive are those of the source.

Assay [1] concerns Staphylococcus aureus. As to the kind of experiment: Antibacterial activity against Staphylococcus aureus at 200 ug/ml after 48 hrs by tube dilution method. In kind it is functional, organism-based. The gist of the method: (§1)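 Compounds dissolved in DMSO and tested by tube dilution at […]. Tubes were incubated at 37 °C for 48 h. Growth was scored against the DMSO control as poor, medium or confluent (no inhibition). MIC was taken from the dilution series. Cephalexin served as the reference antibacterial and DMSO as the solvent control.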

The subject of assay [2] is Salmonella typhimurium. As to the kind of experiment: Antibacterial activity against Salmonella Typhimurium at 1 ug/ml after 48 hrs by tube dilution method. It is filed as functional, organism-based. As to conditions: Salmonella enterica subsp. enterica serovar Typhimurium. The gist of the method: as §1
Assay [3] deals with Staphylococcus aureus. In words: Antibacterial activity against Staphylococcus aureus at 0.1 ug/ml after 48 hrs by tube dilution method. In kind it is functional, organism-based. Summed up:
as §1

Assay [4] relates to Salmonella typhimurium. In words: Antibacterial activity against Salmonella Typhimurium at 0.1 ug/ml after 48 hrs by tube dilution method. In kind it is functional, organism-based. As to conditions: Salmonella enterica subsp. enterica serovar Typhimurium. The gist of the method:
as §1

The subject of assay [5] is Salmonella typhimurium. As to the kind of experiment: Antibacterial activity against Salmonella Typhimurium at 200 ug/ml after 48 hrs by tube dilution method. It is filed as functional, organism-based. As to conditions: Salmonella enterica subsp. enterica serovar Typhimurium. Summed up:
as §1

Assay [6] concerns Staphylococcus aureus. As to the kind of experiment: Antibacterial activity against Staphylococcus aureus at 10 ug/ml after 48 hrs by tube dilution method. In kind it is functional, organism-based. Summed up:
as §1

Assay [7] has as its system Staphylococcus aureus. In words: Antibacterial activity against Staphylococcus aureus at 100 ug/ml after 48 hrs by tube dilution method. It is filed as functional, organism-based. Summed up: as §1
Assay [8] has as its system Salmonella typhimurium. In words: Antibacterial activity against Salmonella Typhimurium after 48 hrs by tube dilution method. In kind it is functional, Salmonella enterica subsp. enterica serovar Typhimurium. Particulars: Salmonella enterica. Summed up: as §1
The subject of assay [9] is Staphylococcus aureus. In words: Antibacterial activity against Staphylococcus aureus at 1 ug/ml after 48 hrs by tube dilution method. In kind it is functional, organism-based. The gist of the method: as §1
Assay [10] relates to Salmonella typhimurium. In words: Antibacterial activity against Salmonella Typhimurium at 500 ug/ml after 48 hrs by tube dilution method. In kind it is functional, organism-based. Particulars: Salmonella enterica subsp. enterica serovar Typhimurium. The gist of the method:
as §1

For assay [11], the system named is Staphylococcus aureus. In words: Antibacterial activity against Staphylococcus aureus after 48 hrs by tube dilution method. In kind it is functional. The gist of the method: as §1
For assay [12], the system named is Staphylococcus aureus. In words: Antibacterial activity against Staphylococcus aureus at 500 ug/ml after 48 hrs by tube dilution method. It is filed as functional, organism-based. Summed up: as §1
For assay [13], the target named is Dipeptidyl peptidase 4 (Homo sapiens) (UniProt P27487). In words: Inhibition of human recombinant DPP4 at 0.3 uM after 30 mins relative to control. Summed up:
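Recombinant human DPP-IV (10 ng) was run in 25 mM Tris pH 7.4, 140 mM NaCl, 10 mM KCl and 1% BSA with Gly-Pro-AMC substrate. Compounds in DMSO were added, and AMC release was followed kinetically at 30 °C for 30 min (ex 380 / em 460 nm). Percent inhibition was calculated against the solvent-only control.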

The test system of assay [14] is Salmonella typhimurium. In words: Antibacterial activity against Salmonella Typhimurium at 100 ug/ml after 48 hrs by tube dilution method. It is filed as functional, organism-based. Particulars: Salmonella enterica subsp. enterica serovar Typhimurium. Summed up:
as §1

Assay [15] has as its target T1, Tyrosine-protein phosphatase non-receptor type 1 (Homo sapiens) (UniProt P18031).
T1 sequence (whole entry): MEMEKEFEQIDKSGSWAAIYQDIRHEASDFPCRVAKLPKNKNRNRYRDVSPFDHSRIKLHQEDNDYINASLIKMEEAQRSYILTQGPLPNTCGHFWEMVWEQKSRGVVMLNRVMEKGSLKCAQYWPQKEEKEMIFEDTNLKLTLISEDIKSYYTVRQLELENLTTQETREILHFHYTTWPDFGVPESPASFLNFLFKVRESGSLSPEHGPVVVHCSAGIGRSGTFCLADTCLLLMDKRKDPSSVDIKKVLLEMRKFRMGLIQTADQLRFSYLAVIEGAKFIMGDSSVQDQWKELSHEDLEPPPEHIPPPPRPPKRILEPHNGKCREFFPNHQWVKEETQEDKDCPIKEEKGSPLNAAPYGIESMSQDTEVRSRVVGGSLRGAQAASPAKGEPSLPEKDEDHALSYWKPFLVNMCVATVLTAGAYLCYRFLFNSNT
In words: Inhibition of human recombinant PTP1B at 30 uM after 30 mins relative to control. Summed up:
(§2)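 In-house human recombinant PTP-1B (~35 ng) was assayed with p-nitrophenyl phosphate in 25 mM Hepes, 3 mM DTT and 1 mM EDTA, pH 7.4, with DMSO at ≤1%. Absorbance at 405 nm was monitored continuously at 30 °C for 30 min, then NaOH was added and 405 nm read again. Activity was expressed as % of control, and % inhibition as 100 minus activity.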

For assay [16], the target named is T2, Phosphodiesterase 4 (Homo sapiens) (UniProt P27815+Q08499+Q07343+Q08493). As to the kind of experiment: Inhibition of human PDE4 at 1 uM after 20 mins. It is filed as protein assay.
Assay [17] has as its system Salmonella typhimurium. In words: Antibacterial activity against Salmonella Typhimurium at 10 ug/ml after 48 hrs by tube dilution method. It is filed as functional, organism-based. As to conditions: Salmonella enterica subsp. enterica serovar Typhimurium. The gist of the method: as §1
Assay [18] deals with T1, Tyrosine-protein phosphatase non-receptor type 1 (Homo sapiens). In words: Inhibition of human recombinant PTP1B at 0.3 uM after 30 mins relative to control. The gist of the method:
as §2

Assay [19] concerns the target T2, Phosphodiesterase 4 (Homo sapiens). Particulars: 0.075 uM.

Sequence of Dipeptidyl peptidase 4 (Homo sapiens) (P27487 whole entry, looked up): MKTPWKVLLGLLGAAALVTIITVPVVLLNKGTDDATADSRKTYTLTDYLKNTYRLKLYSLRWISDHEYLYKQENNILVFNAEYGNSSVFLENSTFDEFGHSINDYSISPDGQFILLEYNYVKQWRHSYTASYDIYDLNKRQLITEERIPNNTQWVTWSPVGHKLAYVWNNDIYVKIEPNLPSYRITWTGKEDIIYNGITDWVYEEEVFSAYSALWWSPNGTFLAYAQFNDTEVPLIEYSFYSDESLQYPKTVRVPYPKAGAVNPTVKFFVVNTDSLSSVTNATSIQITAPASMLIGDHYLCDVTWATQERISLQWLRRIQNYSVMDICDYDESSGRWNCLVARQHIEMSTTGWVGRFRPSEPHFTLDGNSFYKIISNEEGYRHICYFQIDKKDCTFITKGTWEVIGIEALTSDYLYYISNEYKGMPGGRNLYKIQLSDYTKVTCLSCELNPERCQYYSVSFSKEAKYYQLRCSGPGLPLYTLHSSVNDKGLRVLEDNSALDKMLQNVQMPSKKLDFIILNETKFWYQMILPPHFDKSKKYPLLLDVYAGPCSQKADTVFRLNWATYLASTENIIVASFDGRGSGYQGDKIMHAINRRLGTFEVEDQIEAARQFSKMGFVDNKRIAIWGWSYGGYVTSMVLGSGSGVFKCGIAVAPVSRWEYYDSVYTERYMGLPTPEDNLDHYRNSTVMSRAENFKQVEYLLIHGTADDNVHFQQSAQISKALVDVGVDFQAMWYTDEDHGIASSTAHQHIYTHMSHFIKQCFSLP

In general, MIC refers to the smallest concentration in the dilution series that meets the test's criterion for growth inhibition. Low values mean greater potency, high ones weaker potency. As for `CC1=C(C(=O)O)N2C(=O)[C@@H](NC(=O)[C@H](N)c3ccccc3)[C@H]2SC1` [CEPHALEXIN ANHYDROUS], the outcome with Staphylococcus aureus [1], in the assay with Salmonella typhimurium [5], in the assay with Staphylococcus aureus [6], in the assay on Staphylococcus aureus [7], with Salmonella typhimurium [10] and in the assay on Staphylococcus aureus [12] was Active. For the same compound, the result in the assay on Salmonella typhimurium [2], with Staphylococcus aureus [3], in the assay with Salmonella typhimurium [4] and with Staphylococcus aureus [9] was inactive. For the same compound, the values for the MIC against Salmonella typhimurium [8] and in the assay with Staphylococcus aureus [11] were 200 µg/mL (≈ 576 µM) and 10 µg/mL (≈ 28.8 µM), respectively.

By inhibition is commonly meant the percentage by which the read-out fell short of the control. As to `CCn1c(-c2ccc(C#Cc3ccccc3)cc2)nc2ccccc21`, the outcome in the assay with Salmonella typhimurium [2], with Salmonella typhimurium [14], with Staphylococcus aureus [3], in the assay with Salmonella typhimurium [4], in the assay on Staphylococcus aureus [6] and with Staphylococcus aureus [7] was inactive. Further, the outcome in the assay with Staphylococcus aureus [9] and with Salmonella typhimurium [17] was inactive. The values for the inhibition in assay [13], in assay [15] and in [16] were 0%, 2.2% and 13.5%, respectively. For the same compound, the MIC against Salmonella typhimurium [8] and with Staphylococcus aureus [11] was 500 µg/mL (≈ 1550 µM) throughout. Further, the outcome in the assay on Salmonella typhimurium [10] and with Staphylococcus aureus [12] was Active.

With `Cc1ccc(S(=O)(=O)n2c(-c3ccc(C#Cc4ccccc4)cc3)nc3ccccc32)cc1`, the result in the assay on Staphylococcus aureus [1], in the assay on Salmonella typhimurium [5], in the assay with Salmonella typhimurium [10] and in the assay on Staphylococcus aureus [12] was Active. The outcome in the assay with Salmonella typhimurium [2], in the assay with Staphylococcus aureus [3], with Salmonella typhimurium [4], with Staphylococcus aureus [9] and with Salmonella typhimurium [17] was inactive. In addition, the inhibition stood at 0% in [13], 0% in [15] and 22.6% in assay [16]. For the same compound, the MIC against Salmonella typhimurium [8] and in the assay with Staphylococcus aureus [11] was 200 µg/mL (≈ 446 µM) in each case.

On to `O=S(=O)(n1c(-c2ccc(C#Cc3ccccc3)cc2)nc2ccccc21)C(F)(F)F`, for which the outcome with Salmonella typhimurium [2], in the assay on Staphylococcus aureus [3], in the assay on Salmonella typhimurium [4], with Staphylococcus aureus [6], with Staphylococcus aureus [7] and in the assay on Staphylococcus aureus [9] was inactive. The outcome with Salmonella typhimurium [17] was inactive. The inhibition was determined as 0% in assay [13], 0% in assay [15] and 16.9% in [16]. The MIC in the assay with Salmonella typhimurium [8] and with Staphylococcus aureus [11] was 500 µg/mL (≈ 1170 µM) in each case. Moreover, the result in the assay on Salmonella typhimurium [10] and with Staphylococcus aureus [12] was Active.

With `CCn1c(-c2ccc(C#Cc3ccc4c(c3)C(C)(C)CCS4)cc2)nc2ccccc21`, the result with Staphylococcus aureus [1], with Salmonella typhimurium [5], in the assay on Salmonella typhimurium [10] and in the assay on Staphylococcus aureus [12] was Active. Further, the outcome with Salmonella typhimurium [2], in the assay on Staphylococcus aureus [3], in the assay with Salmonella typhimurium [4], in the assay with Staphylococcus aureus [6], in the assay on Staphylococcus aureus [9] and in the assay with Salmonella typhimurium [17] was inactive. The values for the inhibition in assay [13], in assay [15] and in assay [16] were 0%, 0% and 15.8%, respectively. The MIC in the assay on Salmonella typhimurium [8] and with Staphylococcus aureus [11] was 200 µg/mL (≈ 473 µM) in each case.

Regarding `CCCCOC(=O)n1c(-c2ccc(C#Cc3ccccc3)cc2)nc2ccccc21`, the outcome with Salmonella typhimurium [2], in the assay on Salmonella typhimurium [14], in the assay on Staphylococcus aureus [3], in the assay on Salmonella typhimurium [4], in the assay on Staphylococcus aureus [6] and with Staphylococcus aureus [7] was inactive. The outcome in the assay on Staphylococcus aureus [9] and in the assay with Salmonella typhimurium [17] was inactive. Moreover, the inhibition in assay [13] was found to be 0%; in [15], 5.84%; in [16] it was 16.2%. For the same compound, the MIC in the assay with Salmonella typhimurium [8] and with Staphylococcus aureus [11] was 500 µg/mL (≈ 1270 µM) each time. Also, the result in the assay on Salmonella typhimurium [10] and with Staphylococcus aureus [12] was Active.

Turning to `C=C(O)CN(c1ccccc1C(=O)O)C(CCC(=O)N[C@@H](CCSC)C(=O)O)CNC(=O)C(Cc1cccc(CC)c1)NC(C)=O` (stereo not given in full), the inhibition in assay [18] was determined as 49.1%.

For `C(#Cc1ccc(-c2nc3ccccc3[nH]2)cc1)c1ccccc1`, the outcome in the assay on Staphylococcus aureus [1], with Salmonella typhimurium [5], in the assay on Salmonella typhimurium [10] and in the assay with Staphylococcus aureus [12] was Active. Besides, the result in the assay on Salmonella typhimurium [2], in the assay on Staphylococcus aureus [3], in the assay on Salmonella typhimurium [4], with Staphylococcus aureus [6], with Staphylococcus aureus [9] and in the assay on Salmonella typhimurium [17] was inactive. Further, the inhibition in assay [13] is 0%; in [15], 1.64%; in [16] it was 3.4%. The MIC in the assay on Salmonella typhimurium [8] and against Staphylococcus aureus [11] was 200 µg/mL (≈ 679 µM) in each case.

`CC1(C)CCSc2ccc(C#Cc3ccc(-c4nc5ccccc5[nH]4)cc3)cc21`: the outcome in the assay with Staphylococcus aureus [1], with Salmonella typhimurium [5], in the assay on Salmonella typhimurium [10] and in the assay on Staphylococcus aureus [12] was Active. The result in the assay on Salmonella typhimurium [2], in the assay on Staphylococcus aureus [3], with Salmonella typhimurium [4] and in the assay on Staphylococcus aureus [9] was inactive. For the same compound, the inhibition was determined as 0% in [13], 2.42% in assay [15] and 0% in assay [16]. Also, the MIC in the assay on Salmonella typhimurium [8] and against Staphylococcus aureus [11] was 200 µg/mL (≈ 507 µM) each time.

`COc1ccc([C@]2(C#N)CC[C@@H](C(=O)O)CC2)cc1OC1CCCC1` came in with an inhibition in assay [19] of 45.3%.

In the case of `CC(C)COC(=O)n1c(-c2ccc(C#Cc3ccccc3)cc2)nc2ccccc21`, the result in the assay with Salmonella typhimurium [2], with Salmonella typhimurium [14], in the assay with Staphylococcus aureus [3], with Salmonella typhimurium [4], with Staphylococcus aureus [6] and with Staphylococcus aureus [7] was inactive. For the same compound, the outcome with Staphylococcus aureus [9] and in the assay with Salmonella typhimurium [17] was inactive. Further, the values for the inhibition in assay [13], in [15] and in assay [16] were 0%, 17.4% and 17.2%, respectively. For the same compound, the MIC against Salmonella typhimurium [8] and against Staphylococcus aureus [11] was 500 µg/mL (≈ 1270 µM) throughout. Also, the outcome in the assay with Salmonella typhimurium [10] and in the assay with Staphylococcus aureus [12] was Active.
